Laboratory results: ChEMBL document CHEMBL2396626, “Exploiting drug-resistant enzymes as tools to identify thienopyrimidinone inhibitors of human immunodeficiency virus reverse transcriptase-associated ribonuclease H” (J Med Chem, 2013)
Activity calls are given as the source filed them. The rule behind the calls is not given here.

Assays:
[1] = target: Human immunodeficiency virus type 1 reverse transcriptase (Human immunodeficiency virus 1, UniProt Q72547); assay: Inhibition of RNase H activity of wild type HIV-1 reverse transcriptase using 18 nucleotide 3'-fluorescein-labeled RNA/18 nucleotide 5'-dabsyl-labeled DNA hybrid as substrate after 10 mins by fluorescence spectrometric analysis
[2] = target: Human immunodeficiency virus type 1 integrase (Human immunodeficiency virus 1) (UniProt Q7ZJM1); assay: Inhibition of HIV-1 integrase using DNA duplex as substrate at 50 uM preincubated for 10 mins prior to substrate addition measured after 1 hr
Sequence of Human immunodeficiency virus type 1 integrase (Human immunodeficiency virus 1) (Q7ZJM1 as listed by the source): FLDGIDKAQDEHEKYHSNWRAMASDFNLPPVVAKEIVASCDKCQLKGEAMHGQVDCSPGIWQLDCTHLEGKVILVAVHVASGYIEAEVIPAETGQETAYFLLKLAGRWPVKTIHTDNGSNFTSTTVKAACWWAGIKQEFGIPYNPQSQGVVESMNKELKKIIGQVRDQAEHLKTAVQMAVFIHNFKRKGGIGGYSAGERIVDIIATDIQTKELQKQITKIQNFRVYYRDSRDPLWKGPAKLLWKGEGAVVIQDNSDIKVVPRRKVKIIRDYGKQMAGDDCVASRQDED

[3] = tested on: Human immunodeficiency virus type 1 reverse transcriptase (Human immunodeficiency virus 1), Q72547 [Y181C]; assay: Inhibition of HIV-1 reverse transcriptase Y181C mutant at 50 uM
[4] = tested on: Human immunodeficiency virus type 1 reverse transcriptase (Human immunodeficiency virus 1), Q72547 [K103N]; assay: Inhibition of HIV-1 reverse transcriptase K103N mutant at 50 uM
[5] = tested on: Human immunodeficiency virus 1; assay: Inhibition of HIV-1 DNA-dependent DNA polymerase using DNA duplex as substrate at 50 uM after 15 mins by PAGE relative to control
[6] = Inhibition of RNase H activity of HIV-1 reverse transcriptase p66/p51 T286A mutant using 18 nucleotide 3'-fluorescein-labeled RNA/18 nucleotide 5'-dabsyl-labeled DNA hybrid as substrate after 10 mins by fluorescence spectrometric analysis; design: species or system Human immunodeficiency virus 1
[7] = Inhibition of RNase H activity of HIV-1 reverse transcriptase p66/p51 R284A mutant using 18 nucleotide 3'-fluorescein-labeled RNA/18 nucleotide 5'-dabsyl-labeled DNA hybrid as substrate after 10 mins by fluorescence spectrometric analysis; design: species or system Human immunodeficiency virus 1
[8] = Inhibition of RNase H activity of HIV-1 reverse transcriptase p66/p51 C280A mutant using 18 nucleotide 3'-fluorescein-labeled RNA/18 nucleotide 5'-dabsyl-labeled DNA hybrid as substrate after 10 mins by fluorescence spectrometric analysis; design: species or system Human immunodeficiency virus 1
[9] = Inhibition of RNase H activity of HIV-1 reverse transcriptase p66/p51 V276A mutant using 18 nucleotide 3'-fluorescein-labeled RNA/18 nucleotide 5'-dabsyl-labeled DNA hybrid as substrate after 10 mins by fluorescence spectrometric analysis; design: species or system Human immunodeficiency virus 1
[10] = target: Human immunodeficiency virus type 1 reverse transcriptase (Human immunodeficiency virus 1) (UniProt Q72547); assay: Binding affinity to HIV-1 reverse transcriptase p66/p51 assessed as decrease in melting temperature at 10 uM by differential scanning fluorimetric analysis in presence of Mg2+
[11] = target: Human immunodeficiency virus type 1 reverse transcriptase (Human immunodeficiency virus 1) (UniProt Q72547); conditions: 500 uM
[12] = Selectivity ratio of CC50 for human CEM-SS cells to EC50 for Human immunodeficiency virus 1 RF isolate; assay type: ADME, cell-based
CEM-SS = assay: Cytotoxicity against human CEM-SS cells by XTT assay; assay type: cell-based
Summary of the method: (§1)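 Cytopathic-protection format: HIV-1 RF isolate in human T-cell line CEM-SS, with cell viability read by XTT-based assay.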

[13] = tested on: Human immunodeficiency virus 1; assay: Antiviral activity against Human immunodeficiency virus 1 RF isolate infected in human CEM-SS cells by XTT assay; assay type: functional, organism-based; summary of the method: as §1
[14] = target: Human immunodeficiency virus type 1 reverse transcriptase (Human immunodeficiency virus 1) (UniProt Q72547); assay: Inhibition of RNase H activity of HIV-1 reverse transcriptase using 18 nucleotide 3'-fluorescein-labeled RNA/18 nucleotide 5'-dabsyl-labeled DNA hybrid as substrate by Yonetani-Theorell plot analysis in presence of beta-thujaplicinol
Summary of the method: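 Yonetani-Theorell: RNase H rates at 250 nM RNA/DNA substrate, fixed enzyme, thienopyrimidinone 0–5 μM against β-thujaplicinol 0, 0.125, 0.25, 0.5, 1 μM; hydrolysis started with substrate, monitored 60 min; V0/Vi plotted and fitted to two-inhibitor equation with interaction term.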

[15] = target: Human immunodeficiency virus type 1 reverse transcriptase (Human immunodeficiency virus 1) (UniProt Q72547); assay: Binding affinity to HIV-1 reverse transcriptase p66/p51-RNA/DNA hybrid complex assessed as decrease in melting temperature at 10 uM by differential scanning fluorimetric analysis in presence of Mg2+

O=c1[nH]c(-c2ccc(O)cc2O)nc2sc3c(c12)CCCCC3
IC50 [1]: 9300 nM

O=c1[nH]c(-c2ccc(O)c(O)c2)nc2sc3c(c12)CCCC3
inhibition [2]: inactive | inhibition [3]: Active | inhibition [4]: Active | inhibition [5]: > 60% | IC50 [6]: 460 nM | IC50 [7]: 920 nM | IC50 [8]: 290 nM | IC50 [9]: 410 nM | IC50 [1]: 370 nM | ΔTm [10]: 0.5 °C

Cc1sc2nc(-c3cccc([N+](=O)[O-])c3)[nH]c(=O)c2c1C
IC50 [7]: 340 nM | IC50 [8]: > 50000 nM | IC50 [9]: 260 nM | IC50 [1]: 1500 nM

CC(C)c1ccc(O)c(=O)c(O)c1
ΔTm [11]: 2 °C | ΔTm [10]: 0.5 °C

O=c1[nH]c(-c2ccc(O)c(O)c2)nc2sc3c(c12)CCCCCC3
inhibition [2]: inactive | inhibition [3]: Active | inhibition [4]: Active | inhibition [5]: > 60% | IC50 [6]: 290 nM | IC50 [7]: 280 nM | IC50 [8]: 230 nM | IC50 [9]: 110 nM | IC50 [1]: 260 nM | ΔTm [10]: 0.5 °C

COc1ccc(-c2nc3sc(C)c(C)c3c(=O)[nH]2)cc1
IC50 [1]: 9100 nM

Cc1sc2nc(-c3cc4ccccc4[nH]3)[nH]c(=O)c2c1C
IC50 [6]: 960 nM | IC50 [7]: 120 nM | IC50 [8]: > 50000 nM | IC50 [9]: 160 nM | IC50 [1]: 480 nM

O=C(O)c1ccc(-c2nc3sc4c(c3c(=O)[nH]2)CCCCC4)cc1
IC50 [6]: 32000 nM | IC50 [7]: 950 nM | IC50 [8]: > 50000 nM | IC50 [9]: 460 nM | IC50 [1]: 1900 nM

COc1ccc(-c2nc3sc(C)c(C)c3c(=O)[nH]2)cc1OC
IC50 [1]: 12600 nM

COc1cc(-c2nc3sc(C)c(C)c3c(=O)[nH]2)ccc1O
IC50 [1]: > 50000 nM

Cc1sc2nc(-c3ccc(O)c(F)c3)[nH]c(=O)c2c1C
IC50 [1]: > 50000 nM

Cc1sc2nc(-c3cc(O)c(O)c(O)c3)[nH]c(=O)c2c1C
IC50 [1]: 690 nM

Cc1sc2nc(-c3ccc([N+](=O)[O-])o3)[nH]c(=O)c2c1C
IC50 [1]: 16900 nM

Cc1sc2nc(-c3ccc([N+](=O)[O-])cc3)[nH]c(=O)c2c1C
ΔTm [10]: 0.5 °C

CCCc1c(C)sc2nc(-c3ccc(O)c(O)c3)[nH]c(=O)c12
Ratio CC50/EC50 [12]: 5.9 | CC50 (CEM-SS): 11200 nM | EC50 [13]: 1900 nM | IC50 [6]: 570 nM | IC50 [7]: 800 nM | IC50 [8]: 370 nM | IC50 [9]: 560 nM | IC50 [1]: 490 nM | ΔTm [10]: 0.5 °C

O=c1[nH]c(-c2cccc(O)c2O)nc2sc3c(c12)CCCCC3
Ratio CC50/EC50 [12]: 3.6 | CC50 (CEM-SS): 9800 nM | EC50 [13]: 2700 nM | IC50 [6]: 3600 nM | IC50 [7]: 2900 nM | IC50 [8]: 1600 nM | IC50 [9]: 2800 nM | IC50 [1]: 1800 nM | ΔTm [10]: 0.5 °C

Cc1sc2nc(-c3cccnc3)[nH]c(=O)c2c1C
IC50 [1]: 8300 nM

O=c1[nH]c(-c2ccccc2)nc2sc3c(c12)CCCCC3
IC50 [6]: 27900 nM | IC50 [7]: 1300 nM | IC50 [8]: 41400 nM | IC50 [9]: 960 nM | IC50 [1]: 4100 nM

CCCCc1c(C)sc2nc(-c3ccc(O)c(O)c3)[nH]c(=O)c12
Ratio CC50/EC50 [12]: 3.2 | CC50 (CEM-SS): 25400 nM | EC50 [13]: 7900 nM | inhibition [2]: inactive | inhibition [3]: Active | inhibition [4]: Active | inhibition [5]: > 60% | IC50 [6]: 1100 nM | IC50 [7]: 1200 nM | IC50 [8]: 490 nM | IC50 [9]: 910 nM | IC50 [1]: 420 nM | ΔTm [10]: 0.5 °C

Cc1sc2nc(-c3ccc(O)c(O)c3)[nH]c(=O)c2c1C
Ratio CC50/EC50 [12]: 2.3 | inhibition [14]: Active | CC50 (CEM-SS): 8900 nM | EC50 [13]: 3800 nM | inhibition [2]: inactive | IC50 [6]: 280 nM | IC50 [7]: 300 nM | IC50 [8]: 320 nM | IC50 [9]: 390 nM | IC50 [1]: 260 nM | ΔTm [10]: 0.5 °C | ΔTm [15]: 5.8 °C

O=c1[nH]c(-c2ccc(C(F)(F)F)cc2)nc2sc3c(c12)CCCCC3
IC50 [6]: 7200 nM | IC50 [7]: 540 nM | IC50 [8]: 10600 nM | IC50 [9]: 530 nM | IC50 [1]: 3100 nM

Cc1sc2nc(-c3cccc(C(F)(F)F)c3)[nH]c(=O)c2c1C
IC50 [1]: > 50000 nM

Cc1sc2nc(-c3cc(O)ccc3O)[nH]c(=O)c2c1C
IC50 [1]: 9300 nM

Cc1sc2nc(-c3ccccc3)[nH]c(=O)c2c1C
IC50 [1]: 11300 nM

Cc1sc2nc(-c3ccc(O)cc3)[nH]c(=O)c2c1C
IC50 [6]: 3700 nM | IC50 [7]: 200 nM | IC50 [8]: > 50000 nM | IC50 [9]: 140 nM | IC50 [1]: 790 nM

O=c1[nH]c(-c2cc(O)ccc2O)nc2sc3c(c12)CCCCC3
IC50 [1]: 1700 nM

O=c1[nH]c(-c2ccc(O)c(O)c2)nc2sc3c(c12)CCC3
inhibition [2]: inactive | inhibition [3]: Active | inhibition [4]: Active | inhibition [5]: > 60% | IC50 [6]: 370 nM | IC50 [7]: 470 nM | IC50 [8]: 260 nM | IC50 [9]: 210 nM | IC50 [1]: 320 nM | ΔTm [10]: 0.5 °C

CCCc1c(C)sc2nc(-c3cccc(O)c3O)[nH]c(=O)c12
Ratio CC50/EC50 [12]: 4 | CC50 (CEM-SS): 12400 nM | EC50 [13]: 3100 nM | inhibition [2]: inactive | IC50 [6]: 5700 nM | IC50 [7]: 3500 nM | IC50 [8]: 2900 nM | IC50 [9]: 4100 nM | IC50 [1]: 1700 nM | ΔTm [10]: 0.5 °C

CCCc1c(CC)sc2nc(-c3ccc(O)c(O)c3)[nH]c(=O)c12
Ratio CC50/EC50 [12]: 3.7 | CC50 (CEM-SS): 33700 nM | EC50 [13]: 9200 nM | inhibition [2]: inactive | inhibition [3]: Active | inhibition [4]: Active | inhibition [5]: > 60% | IC50 [6]: 820 nM | IC50 [7]: 1400 nM | IC50 [8]: 500 nM | IC50 [9]: 760 nM | IC50 [1]: 590 nM | ΔTm [10]: 0.5 °C

Cc1sc2nc(-c3cc(O)c(O)cc3O)[nH]c(=O)c2c1C
IC50 [1]: 1600 nM

O=c1[nH]c(-c2ccc(O)c(O)c2)nc2sc3c(c12)CCCCC3
Ratio CC50/EC50 [12]: 4.3 | inhibition [14]: Active | CC50 (CEM-SS): 6800 nM | EC50 [13]: 1600 nM | inhibition [2]: inactive | IC50 [6]: 360 nM | IC50 [7]: 550 nM | IC50 [8]: 260 nM | IC50 [9]: 370 nM | IC50 [1]: 290 nM | ΔTm [10]: 0.5 °C | ΔTm [15]: 5.9 °C

Cc1sc2nc(-c3ccc(F)c(F)c3)[nH]c(=O)c2c1C
IC50 [1]: > 50000 nM

Cc1sc2nc(-c3cccc(O)c3)[nH]c(=O)c2c1C
IC50 [1]: > 50000 nM

Cc1sc2nc(-c3cc(O)cc(O)c3)[nH]c(=O)c2c1C
IC50 [1]: 5200 nM

Cc1sc2nc(-c3ccc(C(F)(F)F)cc3)[nH]c(=O)c2c1C
IC50 [6]: 7500 nM | IC50 [7]: 230 nM | IC50 [8]: > 50000 nM | IC50 [9]: 310 nM | IC50 [1]: 1300 nM

O=c1[nH]c(-c2cc(O)cc(O)c2)nc2sc3c(c12)CCCCC3
IC50 [1]: 2600 nM

Cc1sc2nc(-c3cc(C(F)(F)F)cc(C(F)(F)F)c3)[nH]c(=O)c2c1C
IC50 [1]: > 50000 nM

O=c1[nH]c(-c2ccc(O)cc2)nc2sc3c(c12)CCCCC3
IC50 [6]: 6600 nM | IC50 [7]: 650 nM | IC50 [8]: 15800 nM | IC50 [9]: 640 nM | IC50 [1]: 3200 nM

Cc1sc2nc(-c3ccc(Cl)c([N+](=O)[O-])c3)[nH]c(=O)c2c1C
IC50 [1]: 12000 nM

Cc1sc2nc(-c3ccccn3)[nH]c(=O)c2c1C
IC50 [1]: 4200 nM

Cc1sc2nc(-c3ccc(C(=O)O)cc3)[nH]c(=O)c2c1C
IC50 [1]: 1600 nM
